From ChEMBL document CHEMBL1156228 (2010)
Several values for one entry are separate records, joined by “and”; a condition that tells them apart may be missing. Equal values may be shown once.

Legend:
[1] = Antioxidant activity assessed as peroxyl radical-scavenging activity at 1 mM by EPR spectroscopy; assay type: functional
Method in brief: (§1)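 Alkylperoxyl radicals generated by thermolysis of 2,2-azobis-2-amidinopropane dihydrochloride (25 mM) in aerobic PBS at 37°C. EPR run in PBS pH 7.4 with DEPMPO (1 mM) and DTPA (0.1 mM), with or without derivative. The DEPMPO-OOR adduct was quantified by double integration and expressed as percent of the untreated level.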

[2] = Antioxidant activity assessed as superoxide radical-scavenging activity at 100 uM by EPR spectroscopy; assay type: functional
Method in brief: (§2)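 Superoxide generated by xanthine (0.2 mM) plus xanthine oxidase (0.02 U/ml) in PBS pH 7.4 containing DEPMPO spin trap (1 mM) and DTPA (0.1 mM), with or without derivative. The DEPMPO-OOH adduct was measured by EPR and double-integrated. Signal is expressed as percent of the level without derivative.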

[3] = Antioxidant activity assessed as peroxyl radical-scavenging activity at 100 uM by EPR spectroscopy; assay type: functional; method in brief: as §1
[4] = Antioxidant activity in HSMC assessed as protection from H2O2-induced toxicity at 50 uM pretreated for 2 hrs before H2O2 challenge measured after 1 hr by MTT assay; assay type: functional, Homo sapiens
Method in brief: (§3)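 Cells grown to 80% confluence at 37°C in 5% CO2, trypsinized and seeded at about 7,000 cells/well. After 24–48 h they were exposed to derivative for 2 h, then to H2O2 at 1 mM for 1 h. Viability was read by MTT-to-formazan conversion, with at least 6 repeats.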

CHO = test: Antioxidant activity in CHO cells assessed as protection from H2O2-induced toxicity at 50 uM pretreated for 2 hrs before H2O2 challenge measured after 1 hr by MTT assay; assay type: functional, Cricetulus griseus; method in brief: as §3
[5] = Antioxidant activity assessed as superoxide radical-scavenging activity at 1 mM by EPR spectroscopy; assay type: functional; method in brief: as §2

Q: For `COc1ccc(CCN(C)CCCC(CNCC2=CC(C)(C)NC2(C)C)(c2ccc(OC)c(OC)c2)C(C)C)cc1OC` (centres undefined), which Activity [1] is on record?
A: 100%

Q: And the Activity [2]?
A: 73.8%

Q: What about the Activity [3] of the same molecule?
A: 89.8%

Q: What about the Activity [4] of the same molecule?
A: 39.1%

Q: What about the Activity (CHO) of the same molecule?
A: 71.2%

Q: And the Activity [5]?
A: 100%

Q: What does the source list for `COc1ccc(CCN(C)CCCC(CNC(=O)CC2(C)CCC(C)(C)N2O)(c2ccc(OC)c(OC)c2)C(C)C)cc1OC` (centres undefined)?
A: Activity [1]: 100%; Activity [2]: 70.7% and 78.1%; Activity [3]: 89.2%; Activity [4]: 44%; Activity (CHO): 54%; Activity [5]: 100%

Q: For `COc1ccc(CCN(C)CCCC(CNC(=O)C2=C(c3ccccc3)C(C)(C)N(O)C2(C)C)(c2ccc(OC)c(OC)c2)C(C)C)cc1OC` (centres undefined), which Activity [1] is on record?
A: 100%

Q: And the Activity [2]?
A: 79.3%

Q: What about the Activity [3] of the same molecule?
A: 86.1%

Q: What about the Activity [4] of the same molecule?
A: 47.5%

Q: And the Activity (CHO)?
A: 68.3%

Q: What about the Activity [5] of the same molecule?
A: 100%

Q: Which results are given for `COc1ccc(CCN(C)CCCC(CNC(=O)C2CC(C)(C)N(O)C2(C)C)(c2ccc(OC)c(OC)c2)C(C)C)cc1OC` (centres undefined)?
A: Activity [1]: 100%; Activity [2]: 84.2%; Activity [3]: 98%; Activity [4]: 40.2%; Activity (CHO): 62.1%; Activity [5]: 100%

Q: Which Activity [1] does the source give for `COc1ccc(CCN(C)CCC[C@@](CNC(=O)C2=CC(C)(C)N(O)C(C)(C)C2)(c2ccc(OC)c(OC)c2)C(C)C)cc1OC` here?
A: 100%

Q: What about the Activity [2] of the same molecule?
A: 66.5%

Q: What about the Activity [3] of the same molecule?
A: 91.4%

Q: And the Activity [4]?
A: 33.1%

Q: What about the Activity (CHO) of the same molecule?
A: 46.1%

Q: And the Activity [5]?
A: 100%

Q: With `COc1ccc(CCN(C)CCCC(CNC(=O)C2=CC(C)(C)N(C)C2(C)C)(c2ccc(OC)c(OC)c2)C(C)C)cc1OC` (centres undefined) as the molecule, how does the Activity [1] read?
A: 89.8%

Q: What about the Activity [4] of the same molecule?
A: 48.7%

Q: What about the Activity (CHO) of the same molecule?
A: 55.5%

Q: And the Activity [5]?
A: 60.7%

Q: With `COc1ccc(CCN(C)CCCC(CNC(=O)C2CC(C)(C)N(O)C(C)(C)C2)(c2ccc(OC)c(OC)c2)C(C)C)cc1OC` (centres undefined) as the molecule, how does the Activity [1] read?
A: 90.1%

Q: What about the Activity [2] of the same molecule?
A: 76.5%

Q: And the Activity [4]?
A: 40.2%

Q: And the Activity (CHO)?
A: 50.3%

Q: And the Activity [5]?
A: 100%

Q: What does the source list for `COc1ccc(CCN(C)CCCC(CNC(=O)C2=CC(C)(C)NC2(C)C)(c2ccc(OC)c(OC)c2)C(C)C)cc1OC` (centres undefined)?
A: Activity [1]: 84.1%; Activity [4]: 53.7%; Activity (CHO): 53.5%; Activity [5]: 34.9%

Q: For `COc1ccc(CCN(C)CCCC(CNC(=O)C2=C(C)C(C)(C)N(O)C2(C)C)(c2ccc(OC)c(OC)c2)C(C)C)cc1OC` (centres undefined), which Activity [1] is on record?
A: 100%

Q: And the Activity [2]?
A: 78.2%

Q: And the Activity [3]?
A: 100%

Q: And the Activity [4]?
A: 39.7%

Q: And the Activity (CHO)?
A: 60%

Q: And the Activity [5]?
A: 100%

Q: Which Activity [1] does the source give for `COc1ccc(CCN(C)CCCC(CNCC2=CC(C)(C)N(O)C2(C)C)(c2ccc(OC)c(OC)c2)C(C)C)cc1OC` (centres undefined) here?
A: 100%

Q: And the Activity [2]?
A: 88.5%

Q: What about the Activity [3] of the same molecule?
A: 92.9%

Q: What about the Activity [4] of the same molecule?
A: 43.3%

Q: And the Activity (CHO)?
A: 63.6%

Q: What about the Activity [5] of the same molecule?
A: 100%

Q: What does the source list for `COc1ccc(CCN(C)CCCC(CNC(=O)C2=CC(C)(C)N(O)C2(C)C)(c2ccc(OC)c(OC)c2)C(C)C)cc1OC` (centres undefined)?
A: Activity [1]: 14.9%; Activity [4]: 59.1%; Activity (CHO): 48.9%; Activity [5]: 55.2%
